{"source": "paper PMC3544278", "about": "(Journal of Medicinal Chemistry, 2012)", "key": {"FAAH": {"target": "T1, FAAH (Rattus norvegicus, UniProt P97612)", "T1 sequence (P97612 1-579)": "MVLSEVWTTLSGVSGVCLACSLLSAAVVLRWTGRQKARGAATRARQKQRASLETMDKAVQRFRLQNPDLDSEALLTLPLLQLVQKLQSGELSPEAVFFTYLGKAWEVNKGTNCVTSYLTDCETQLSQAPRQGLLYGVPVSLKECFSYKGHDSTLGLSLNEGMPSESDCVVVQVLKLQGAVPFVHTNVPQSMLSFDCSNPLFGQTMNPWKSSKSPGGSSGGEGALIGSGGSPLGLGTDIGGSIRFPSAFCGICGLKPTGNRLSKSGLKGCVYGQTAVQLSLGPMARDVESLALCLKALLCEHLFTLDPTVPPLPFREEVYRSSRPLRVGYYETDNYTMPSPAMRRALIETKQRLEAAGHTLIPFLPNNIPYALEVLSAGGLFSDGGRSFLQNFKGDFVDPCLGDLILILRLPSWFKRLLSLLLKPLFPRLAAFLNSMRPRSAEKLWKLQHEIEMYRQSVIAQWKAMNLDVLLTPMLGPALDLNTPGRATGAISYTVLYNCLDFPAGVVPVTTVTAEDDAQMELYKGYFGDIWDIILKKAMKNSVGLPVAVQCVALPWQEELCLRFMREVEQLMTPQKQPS", "assay": "Irreversible binding of [11C]-radiotracers to FAAH in rat brain parenchyma", "type": "in vivo"}, "[1]": {"assay": "Biodistribution of [11C]-radiotracers in rat brain", "type": "in vivo", "conditions": "mean (n = 5) ± SD", "method_in_brief": "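Conscious restrained rats (n = 5/time point) received 30–60 MBq [11C]-radiotracer (70–170 GBq/μmol; 0.3–0.8 nmol) iv by tail vein in buffered saline with 0.5% Tween 80. After decapitation, brain regions were excised, blotted, weighed, gamma-counted and decay-corrected against injected-dose standards. SUV = %ID/g […] body weight (kg). Blocking groups got an FAAH inhibitor (2 mg/kg ip, saline/Tween 80) or vehicle 30 min before. Student's t test.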"}}, "note": "Marks after values point to notes of the source that are not given here.", "data": [{"smiles": "O=C(NC1CCCCC1)Oc1cc(O)cc(-c2ccccc2)c1", "note": "[[^11C]1, [^11C-carbonyl]N-cyclohexyl-5-hydroxy[1,1′-biphenyl]-3-ylcarbamic acid ester]", "values": [{"measurement": "% bound (irreversibly) at 60 min postinjection", "setting": "FAAH", "result": "about 90%"}, {"measurement": "Regional brain uptake, cortex (2 min)", "setting": "[1]; 2 min post iv injection", "result": "2.40 ± 0.18", "unit": "SUV"}, {"measurement": "Regional brain uptake, hypothalamus (2 min)", "setting": "[1]; 2 min post iv injection", "result": "1.61 ± 0.23", "unit": "SUV"}, {"measurement": "Regional brain uptake, cortex (40 min)", "setting": "[1]; 40 min post iv injection", "result": "2.49 ± 0.25", "unit": "SUV"}, {"measurement": "Regional brain uptake, hypothalamus (40 min)", "setting": "[1]; 40 min post iv injection", "result": "1.14 ± 0.13", "unit": "SUV"}, {"measurement": "Regional brain uptake, cortex (40 min, blocked)", "setting": "[1]; 40 min post iv injection, pretreated with compound 2 (2 mg/kg, ip)", "result": "0.36 ± 0.04 ^b SUV"}]}]}
